# Laboratory results as given in ChEMBL document CHEMBL4219224, “Structure based drug design and in vitro metabolism study: Discovery of N-(4-methylthiophenyl)-N,2-dimethyl-cyclopenta[d]pyrimidine as a potent microtubule targeting agent” (Bioorg Med Chem, 2018).
# Tests used:
# HeLa [1] = experiment: Resistance index, ratio of IC50 for human HeLa cells expressing wild type beta3 tubulin to IC50 for human HeLa cells; assay type: functional
# How it was run: (§1)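 Antiproliferative IC50 by SRB assay (cellular protein) in each isogenic pair: SK-OV-3 parental versus Pgp-expressing, and parental HeLa versus wild-type βIII-tubulin-expressing HeLa. Rr is the IC50 ratio of the modified line to the parental line. At least three independent experiments, each in triplicate, mean ± SD.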
# [2] = Stability in human liver microsome assessed as parent compound remaining at 20 uM after 60 mins in presence of NADPH by LC-MS/MS analysis; assay type: ADME; conditions: liver microsomes, read-out: Stability
# How it was run: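 Human liver microsomes (both genders; 1.0 mg/mL) in 100 mM PBS pH 7.4 with 3 mM MgCl2 and 10 mM NADPH, preincubated at 37 °C. Reaction started with compound at 20 μM final (from DMSO stock); propranolol 5 μM as control. Aliquots at 0 and 60 min quenched in ice-cold ACN. Analysed by LC/MS/MS on a C18 column, 5–75% B gradient over 30 min, ESI.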
# NCI-H460 = experiment: Growth inhibition of human NCI-H460 cells incubated for 48 hrs by sulforhodamine B assay; assay type: functional; conditions: NCI-H460, 48 h
# HeLa [3] = experiment: Antiproliferative activity against human HeLa cells by SRB assay; assay type: functional, cell-based
# SW-620 = experiment: Growth inhibition of human SW620 cells incubated for 48 hrs by sulforhodamine B assay; assay type: functional; conditions: SW-620, 48 h
# SF-539 = experiment: Growth inhibition of human SF539 cells incubated for 48 hrs by sulforhodamine B assay; assay type: functional; conditions: SF-539, 48 h
# U-251 = experiment: Growth inhibition of human U251 cells incubated for 48 hrs by sulforhodamine B assay; assay type: functional; conditions: U-251, 48 h
# RXF 393 = experiment: Growth inhibition of human RXF393 cells incubated for 48 hrs by sulforhodamine B assay; assay type: functional; conditions: RXF 393, 48 h
# SK-MEL-28 = experiment: Growth inhibition of human SK-MEL-28 cells incubated for 48 hrs by sulforhodamine B assay; assay type: functional; conditions: SK-MEL-28, 48 h
# SK-OV-3 = experiment: Antiproliferative activity against human SKOV3 cells by SRB assay; assay type: functional, cell-based
# DU-145 = experiment: Growth inhibition of human DU145 cells incubated for 48 hrs by sulforhodamine B assay; assay type: functional; conditions: DU-145, 48 h
# SF-268 = experiment: Growth inhibition of human SF268 cells incubated for 48 hrs by sulforhodamine B assay; assay type: functional; conditions: SF-268, 48 h
# COLO 205 = experiment: Growth inhibition of human COLO205 cells incubated for 48 hrs by sulforhodamine B assay; assay type: functional; conditions: COLO 205, 48 h
# BT-549 = experiment: Growth inhibition of human BT549 cells incubated for 48 hrs by sulforhodamine B assay; assay type: functional; conditions: BT-549, 48 h
# OVCAR-5 = experiment: Growth inhibition of human OVCAR5 cells incubated for 48 hrs by sulforhodamine B assay; assay type: functional; conditions: OVCAR-5, 48 h
# SF-295 = experiment: Growth inhibition of human SF295 cells incubated for 48 hrs by sulforhodamine B assay; assay type: functional; conditions: SF-295, 48 h
# SK-MEL-5 = experiment: Growth inhibition of human SK-MEL-5 cells incubated for 48 hrs by sulforhodamine B assay; assay type: functional; conditions: SK-MEL-5, 48 h
# HL-60(TB) = experiment: Growth inhibition of human HL-60(TB) cells incubated for 48 hrs by sulforhodamine B assay; assay type: functional; conditions: HL-60, 48 h
# Bos taurus [4] = species: Bos taurus; experiment: Inhibition of [3H]colchicine binding to bovine brain tubulin at 5 uM measured after 10 mins by scintillation counting method relative to control
# How it was run: (§2)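 Reactions of 0.1 mL held 1.0 μM bovine brain tubulin, 5.0 μM [3H]colchicine, inhibitor at 1.0 or 5.0 μM, colchicine-binding stabilizing components and 5% DMSO, assembled on ice with tubulin added last. Incubated 10 min at 37 °C, stopped with ice water, filtered through DEAE-cellulose filters. Bound radiolabel counted by scintillation.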
# IGROV-1 = experiment: Growth inhibition of human IGROV1 cells incubated for 48 hrs by sulforhodamine B assay; assay type: functional; conditions: IGROV-1, 48 h
# MCF7 = experiment: Growth inhibition of human MCF7 cells incubated for 48 hrs by sulforhodamine B assay; assay type: functional; conditions: MCF7, 48 h
# HCT-15 = experiment: Growth inhibition of human HCT15 cells incubated for 48 hrs by sulforhodamine B assay; assay type: functional; conditions: HCT-15, 48 h
# [5] = Antiproliferative activity against human SKOV3-MDR1-M6/6 cells by SRB assay; assay type: functional
# NCI-H522 = experiment: Growth inhibition of human NCI-H522 cells incubated for 48 hrs by sulforhodamine B assay; assay type: functional; conditions: NCI-H522, 48 h
# Bos taurus [6] = species: Bos taurus; experiment: Inhibition of [3H]colchicine binding to bovine brain tubulin at 1 uM measured after 10 mins by scintillation counting method relative to control; how it was run: as §2
# SNB-75 = experiment: Growth inhibition of human SNB75 cells incubated for 48 hrs by sulforhodamine B assay; assay type: functional; conditions: SNB-75, 48 h
# A549 = experiment: Growth inhibition of human A549/ATCC cells incubated for 48 hrs by sulforhodamine B assay; assay type: functional; conditions: A549, 48 h
# OVCAR-3 = experiment: Growth inhibition of human OVCAR3 cells incubated for 48 hrs by sulforhodamine B assay; assay type: functional; conditions: OVCAR-3, 48 h
# NCI-H226 = experiment: Growth inhibition of human NCI-H226 cells incubated for 48 hrs by sulforhodamine B assay; assay type: functional; conditions: NCI-H226, 48 h
# K562 = experiment: Growth inhibition of human K562 cells incubated for 48 hrs by sulforhodamine B assay; assay type: functional; conditions: K562, 48 h
# M14 = experiment: Growth inhibition of human M14 cells incubated for 48 hrs by sulforhodamine B assay; assay type: functional; conditions: M14, 48 h
# RPMI-8226 = experiment: Growth inhibition of human RPMI8226 cells incubated for 48 hrs by sulforhodamine B assay; assay type: functional; conditions: RPMI-8226, 48 h
# A498 = experiment: Growth inhibition of human A498 cells incubated for 48 hrs by sulforhodamine B assay; assay type: functional; conditions: A498, 48 h
# SNB-19 = experiment: Growth inhibition of human SNB19 cells incubated for 48 hrs by sulforhodamine B assay; assay type: functional; conditions: SNB-19, 48 h
# [7] = Resistance index, ratio of IC50 for human SKOV3-MDR1-M6/6 cells to IC50 for human SKOV3 cells; assay type: functional; how it was run: as §1
# Hs-578T = experiment: Growth inhibition of human Hs578T cells incubated for 48 hrs by sulforhodamine B assay; assay type: functional
# HeLa [8] = experiment: Antiproliferative activity against human HeLa cells expressing wild type beta3 tubulin by SRB assay; assay type: functional, cell-based
# MDA-MB-468 = experiment: Growth inhibition of human MDA-MB-468 cells incubated for 48 hrs by sulforhodamine B assay; assay type: functional; conditions: MDA-MB-468, 48 h
# MDA-MB-435 = experiment: Growth inhibition of human MDA-MB-435 cells incubated for 48 hrs by sulforhodamine B assay; assay type: functional; conditions: MDA-MB-435, 48 h
# HCT-116 = experiment: Growth inhibition of human HCT116 cells incubated for 48 hrs by sulforhodamine B assay; assay type: functional; conditions: HCT-116, 48 h
# SR = experiment: Growth inhibition of human SR cells incubated for 48 hrs by sulforhodamine B assay; assay type: functional
compound,measurement,setting,value
CSc1ccc(N(C)c2nc(C)nc3c2CCC3)cc1,Ratio IC50,HeLa [1],0.8
same,"remaining at 1 h, 20 µM",[2],46.4%
same,GI50,NCI-H460,< 10 nM
same,IC50,HeLa [3],7 nM
same,GI50,SW-620,< 10 nM
same,GI50,SF-539,< 10 nM
same,GI50,U-251,< 10 nM
same,GI50,RXF 393,< 10 nM
same,GI50,SK-MEL-28,> 10000 nM
same,IC50,SK-OV-3,7.2 nM
same,GI50,DU-145,< 10 nM
same,GI50,SF-268,< 10 nM
same,GI50,COLO 205,< 10 nM
same,GI50,BT-549,< 10 nM
same,GI50,OVCAR-5,> 10000 nM
same,GI50,SF-295,< 10 nM
same,GI50,SK-MEL-5,< 10 nM
same,GI50,HL-60(TB),< 10 nM
same,inhibition,Bos taurus [4],92%
same,GI50,IGROV-1,< 10 nM
same,GI50,MCF7,< 10 nM
same,GI50,HCT-15,< 10 nM
same,IC50,[5],9.3 nM
same,GI50,NCI-H522,< 10 nM
same,inhibition,Bos taurus [6],74%
same,GI50,SNB-75,< 10 nM
same,GI50,A549,< 10 nM
same,GI50,OVCAR-3,< 10 nM
same,GI50,NCI-H226,< 10 nM
same,GI50,K562,< 10 nM
same,GI50,M14,< 10 nM
same,GI50,RPMI-8226,< 10 nM
same,GI50,A498,< 10 nM
same,GI50,SNB-19,< 10 nM
same,Ratio IC50,[7],1.3
same,GI50,Hs-578T,< 10 nM
same,IC50,HeLa [8],5.3 nM
same,GI50,MDA-MB-468,< 10 nM
same,GI50,MDA-MB-435,< 10 nM
same,GI50,HCT-116,< 10 nM
same,GI50,SR,< 10 nM
